The experiment relates to L1210. Put plainly: In vitro inhibition of L1210 cell growth. The experiment is classed as functional. The following applies: Mus musculus, read-out: ID50 (the source's name). An outline of the steps: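 Murine L1210 leukemia cells grown in suspension in McCoy's 5A with 10% horse serum, glutamine, penicillin, streptomycin; 37 °C, 10% CO2. Compound in Me2SO added to 10^5 cells/tube to final 0.01, 0.1 and 10 μg/mL; 7 h continuous exposure.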

For 17 molecules, IC50 results are on record in ChEMBL document CHEMBL1123330, “Synthesis and antitumor activities of unsymmetrically substituted 1,4-bis[(aminoalkyl)amino]anthracene-9,10-diones and related systems” (1986).

≈ marks a conversion by molar mass, not a printed value.

`COc1ccc(NCCCN)c2c1C(=O)c1ccccc1C2=O`: the IC50 came to 2.8 µg/mL (≈ 9.02 µM). The figure for `CC(=O)NCCCCNc1ccc(NCCN(C)C)c2c1C(=O)c1ccccc1C2=O` is 0.03 µg/mL (≈ 0.071 µM); for `COc1ccc(NCCNC(C)=O)c2c1C(=O)c1ccccc1C2=O` it is over 10 µg/mL. Regarding `COc1ccc(NCCCCCNC(C)=O)c2c1C(=O)c1ccccc1C2=O`, the IC50 was found to be 9 µg/mL (≈ 23.7 µM). The figure for `CN(C)CCNc1ccc(NCCCCNC(=O)OCc2ccccc2)c2c1C(=O)c1ccccc1C2=O` is 0.88 µg/mL (≈ 1.71 µM). The figure for `COc1ccc(NCCCCN)c2c1C(=O)c1ccccc1C2=O` is 1.8 µg/mL (≈ 5.55 µM); for `CC(=O)NCCNc1ccc(NCCN(C)C)c2c1C(=O)c1ccccc1C2=O` it is 2.05 µg/mL (≈ 5.2 µM); for `CN(C)CCCNc1ccc(NCCCCN)c2c1C(=O)c1ccccc1C2=O` it is 0.18 µg/mL (≈ 0.456 µM). The figure for `COc1ccc(NCCCCNC(=O)OCc2ccccc2)c2c1C(=O)c1ccccc1C2=O` is over 10 µg/mL.

As to `CC(=O)NCCCNc1ccc(NCCN(C)C)c2c1C(=O)c1ccccc1C2=O`, the IC50 stood at 0.4 µg/mL (≈ 0.979 µM). The value for `COc1ccc(NCCN)c2c1C(=O)c1ccccc1C2=O` was 2.5 µg/mL (≈ 8.44 µM); that for `CN(C)CCNc1ccc(NCCCCN)c2c1C(=O)c1ccccc1C2=O` was 0.0045 µg/mL (≈ 0.0118 µM); that for `CC(=O)NCCCCCNc1ccc(NCCN(C)C)c2c1C(=O)c1ccccc1C2=O` was 2.3 µg/mL (≈ 5.27 µM). The figure for `CN(C)CCNc1ccc(NCCCN)c2c1C(=O)c1ccccc1C2=O` is 0.05 µg/mL (≈ 0.136 µM); for `COc1ccc(NCCCNC(C)=O)c2c1C(=O)c1ccccc1C2=O` it is over 10 µg/mL; for `CN(C)CCCNc1ccc(NCCCCNC(=O)OCc2ccccc2)c2c1C(=O)c1ccccc1C2=O` it is 0.29 µg/mL (≈ 0.549 µM).

Consider `COc1ccc(NCCCCNC(C)=O)c2c1C(=O)c1ccccc1C2=O`, for which the IC50 is over 10 µg/mL.
